Measurements pooled from the literature.
Lines come from different studies, so protocols differ.
Target: Serine/threonine-protein kinase PAK 4 (PAK4, Homo sapiens, UniProt O96013)

| Structure (SMILES) | read-out | technique | concentration | remaining binding [%] |
| --- | --- | --- | --- | --- |
| O=C(c1ccc(Nc2ncc(Cl)c(-c3cc4ccccc4s3)n2)cc1)N1CCC(N2CCCC2)CC1 | binding | competition with immobilised ligand | 1 µM | 77 |
| CN(C)c1nccc(-c2cnc3ncccn23)n1 | binding |  | 1 µM | 88 |
| O=C(c1ccc(Nc2nccc(-c3cc4ccccc4s3)n2)cc1)N1CCC(N2CCCC2)CC1 | binding | competition with immobilised ligand | 1 µM | 81 |
| Cn1cc(Cl)c2c(Oc3c(F)cc(Nc4cc(Cl)nc(N)n4)cc3F)ccnc21 | cell-free assay | competition with immobilised ligand | 0.1 µM | 100 |
| CN(C)c1nccc(-c2cnn3ncccc23)n1 | binding |  | 1 µM | 100 |
| CNC(=O)Nc1ccc2c(c1)[C@@]1(CC2)OC(=O)N(CC(=O)N(Cc2ccc(F)cc2)[C@@H](C)C(F)(F)F)C1=O | cell-free assay | competition with immobilised ligand | 1 µM | 95 |
| O=C(NCC1CCOCC1)c1n[nH]cc1NC(=O)c1c(F)cccc1F | binding | competition with immobilised ligand | 1 µM | 99 |
| COc1cnc(Nc2cccc(S(N)(=O)=O)c2)nc1N1CCN(c2ccccc2)C(=O)C1 | binding | competition with immobilised ligand | 1 µM | 100 |
| O=C(O)c1cc(-c2ccc(C3CCNCC3)cc2)c2ccc(-c3ccc(C(F)(F)F)cc3)cc2c1 | cell-free assay | competition with immobilised ligand | 1 µM | 100 |
| CCN1CCN(Cc2ccc(C(=O)Nc3ccc(C)c(Oc4ccc5c(c4)CC(=O)N5)c3)cc2C(F)(F)F)CC1 | binding | competition with immobilised ligand | 1 µM | 100 |
| COc1ccnn2ncc(-c3ccnc(N(C)C)n3)c12 | binding |  | 1 µM | 85 |
| C[C@@H]1CN(c2ccc3ncc(-c4ccc5[nH]nc(C6CC6)c5c4)n3n2)C[C@H](C)O1 | binding | competition with immobilised ligand | 50 nM | 90 |
| CCC(=N\O)/C(C)=C/c1ccc(F)cc1 | cell-free assay | competition with immobilised ligand | 1 µM | 100 |
| O=C(NCCCN1CCOCC1)c1ccc(Nc2nccc(-c3cc4ccccc4s3)n2)cc1 | binding | competition with immobilised ligand | 1 µM | 91 |
| N[C@H]1CCN(c2nccc(-c3cnn4ncccc34)n2)C1 | binding |  | 1 µM | 88 |
| Cc1nc(C2CCN(C(=O)c3ccc(OC(F)(F)F)cc3N)CC2)c2ncc(N3CCN(C)CC3)cc2n1 | cell-free assay | competition with immobilised ligand | 1 µM | 100 |
| COc1ncc2cc3ccccc3nc2c1C#N | cell-free assay | competition with immobilised ligand | 5 µM | 97 |
| c1cncc(-c2cccc(Nc3nccc(NC4CCCCC4)n3)c2)c1 | binding | competition with immobilised ligand | 10 µM | 83 |
| CS(=O)(=O)NCC[C@H](NC(=O)c1cncc2c1cnn2-c1ccc(F)cc1)c1ccnc(S(C)(=O)=O)c1 | cell-free assay | competition with immobilised ligand | 1 µM | 100 |
| c1cnn2ncc(-c3ccnc(N4CCC45COC5)n3)c2c1 | binding |  | 1 µM | 96 |
| CC(C)(C)c1ccc(-c2nc(CBr)nn2-c2cccc(O)c2)cc1 | cell-free assay | competition with immobilised ligand | 10 µM | 87 |
| C[C@@H]1CCN(c2nccc(-c3cnn4ncccc34)n2)C1 | binding |  | 1 µM | 100 |
| CS(=O)(=O)c1cc(C2(NC(=O)c3cncc4c3cnn4-c3ccc(F)cc3)CC2)ccn1 | cell-free assay | competition with immobilised ligand | 1 µM | 100 |
| F[C@@H]1CCN(c2nccc(-c3cnn4ncccc34)n2)C1 | binding |  | 1 µM | 100 |
| O=C(NCc1ncc(C(F)(F)F)cc1Cl)c1ccc2c(c1)C1(CCS(=O)(=O)CC1)[C@H](C1CC1)N2S(=O)(=O)c1ccc(F)cc1 | cell-free assay | competition with immobilised ligand | 1 µM | 100 |
